For assay [1], the target named is T1, Prostaglandin G/H synthase 2 (Mus musculus) (UniProt Q05769).
T1 sequence (whole entry): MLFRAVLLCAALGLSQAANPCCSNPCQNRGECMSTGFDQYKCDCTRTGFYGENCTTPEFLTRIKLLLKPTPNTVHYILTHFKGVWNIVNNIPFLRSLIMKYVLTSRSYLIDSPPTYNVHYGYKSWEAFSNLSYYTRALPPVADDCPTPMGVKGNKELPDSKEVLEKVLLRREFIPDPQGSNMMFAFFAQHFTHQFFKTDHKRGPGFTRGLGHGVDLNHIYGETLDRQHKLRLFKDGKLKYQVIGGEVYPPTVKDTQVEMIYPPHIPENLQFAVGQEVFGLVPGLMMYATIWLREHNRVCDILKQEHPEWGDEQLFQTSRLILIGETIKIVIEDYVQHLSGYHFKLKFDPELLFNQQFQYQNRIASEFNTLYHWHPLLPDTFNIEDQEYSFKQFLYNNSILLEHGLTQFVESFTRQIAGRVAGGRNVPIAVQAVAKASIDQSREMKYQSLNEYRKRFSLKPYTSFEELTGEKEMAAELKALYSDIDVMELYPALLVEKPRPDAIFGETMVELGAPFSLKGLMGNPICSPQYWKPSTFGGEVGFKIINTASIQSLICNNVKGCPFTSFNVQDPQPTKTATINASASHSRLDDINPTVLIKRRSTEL
As to the kind of experiment: Activation of COX2 in LPS-stimulated mouse J774 cells assessed as stimulation of PGE2 production by […]. Format: cell-based. More on the design: concentration or dose not given beside the values. In short, it runs like this: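 Mouse J774 monocyte-macrophages in DMEM/10% FCS, plated at 2.5×10^5 cells/ml and adhered 24 h. Stimulated with LPS 5 µg/ml for 72 h with compound (10 µM, DMSO vehicle). Supernatant PGE2 by competitive peroxidase EIA at 450 nm (50–6400 pg/ml) against vehicle control. Mean ± SEM, three experiments in triplicate.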

Assay [2] deals with T2, Prostaglandin G/H synthase 2 (Homo sapiens) (UniProt P35354).
T2 sequence (whole entry): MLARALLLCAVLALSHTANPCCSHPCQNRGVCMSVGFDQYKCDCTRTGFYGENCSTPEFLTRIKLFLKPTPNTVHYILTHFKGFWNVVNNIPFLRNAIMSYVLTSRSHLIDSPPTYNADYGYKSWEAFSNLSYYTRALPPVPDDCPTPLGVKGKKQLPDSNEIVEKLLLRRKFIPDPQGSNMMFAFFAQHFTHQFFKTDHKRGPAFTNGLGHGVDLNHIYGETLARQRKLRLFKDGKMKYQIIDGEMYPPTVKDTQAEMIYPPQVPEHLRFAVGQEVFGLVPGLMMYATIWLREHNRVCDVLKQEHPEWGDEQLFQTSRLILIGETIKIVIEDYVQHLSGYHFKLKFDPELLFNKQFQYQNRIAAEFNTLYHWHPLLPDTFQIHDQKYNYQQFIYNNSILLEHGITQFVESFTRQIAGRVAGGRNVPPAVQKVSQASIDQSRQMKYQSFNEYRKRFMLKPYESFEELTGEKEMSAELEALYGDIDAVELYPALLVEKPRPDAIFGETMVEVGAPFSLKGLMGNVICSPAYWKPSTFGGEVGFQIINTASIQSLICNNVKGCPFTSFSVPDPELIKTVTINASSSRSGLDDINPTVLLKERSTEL
In words: Activation of COX2 in LPS-stimulated human whole blood assessed as stimulation of PGE2 production at 10 uM […]. Format: tissue-based. In short, it runs like this:
(§1)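 Heparinized (10 IU) whole blood from young healthy volunteers, drawn 48 h after 300 mg oral aspirin to suppress platelet COX-1. 1 ml aliquots; compound added in DMSO (final 10 µM) before LPS 10 µg/ml, 24 h at 37 °C. Plasma stored at -70 °C, PGE2 by competitive peroxidase EIA at 450 nm (range 50–6400 pg/ml). Mean ± SEM, three experiments in triplicate.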

Assay [3] deals with T3, Nitric oxide synthase, inducible (Mus musculus) (UniProt P29477).
T3 sequence (whole entry): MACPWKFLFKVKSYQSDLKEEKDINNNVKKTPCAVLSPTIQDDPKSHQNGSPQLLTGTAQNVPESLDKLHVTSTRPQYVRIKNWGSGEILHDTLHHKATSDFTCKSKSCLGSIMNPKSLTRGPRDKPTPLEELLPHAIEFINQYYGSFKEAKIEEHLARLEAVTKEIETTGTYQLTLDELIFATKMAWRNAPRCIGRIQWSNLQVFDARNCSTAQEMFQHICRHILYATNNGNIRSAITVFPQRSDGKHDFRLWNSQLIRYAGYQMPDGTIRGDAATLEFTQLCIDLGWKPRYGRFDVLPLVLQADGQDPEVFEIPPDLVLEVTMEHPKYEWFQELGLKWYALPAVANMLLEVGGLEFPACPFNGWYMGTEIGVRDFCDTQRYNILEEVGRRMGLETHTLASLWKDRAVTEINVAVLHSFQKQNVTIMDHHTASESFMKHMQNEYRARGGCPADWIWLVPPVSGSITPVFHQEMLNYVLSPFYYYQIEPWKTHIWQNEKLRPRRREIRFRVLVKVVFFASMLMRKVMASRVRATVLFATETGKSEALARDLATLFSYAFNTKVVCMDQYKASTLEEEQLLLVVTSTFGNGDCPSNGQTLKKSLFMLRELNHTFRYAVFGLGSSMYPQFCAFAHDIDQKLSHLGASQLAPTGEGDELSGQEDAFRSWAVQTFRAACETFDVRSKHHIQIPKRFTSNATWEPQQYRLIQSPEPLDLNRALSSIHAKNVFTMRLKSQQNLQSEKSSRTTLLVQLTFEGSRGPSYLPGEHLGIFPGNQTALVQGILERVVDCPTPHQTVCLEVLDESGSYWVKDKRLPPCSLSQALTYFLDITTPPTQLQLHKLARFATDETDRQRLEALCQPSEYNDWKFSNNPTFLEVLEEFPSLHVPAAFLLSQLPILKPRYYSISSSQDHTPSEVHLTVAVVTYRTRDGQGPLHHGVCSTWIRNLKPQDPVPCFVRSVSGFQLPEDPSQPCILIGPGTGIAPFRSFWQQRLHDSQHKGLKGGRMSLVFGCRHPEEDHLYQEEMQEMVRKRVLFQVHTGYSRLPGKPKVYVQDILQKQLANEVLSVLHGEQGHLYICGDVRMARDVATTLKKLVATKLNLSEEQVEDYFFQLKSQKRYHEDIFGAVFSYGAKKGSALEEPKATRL
As to the kind of experiment: Activation of iNOS in LPS-stimulated mouse J774 cells assessed as stimulation of nitric oxide generation at 10 uM. Format: cell-based. The gist of the method:
(§2)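 J774 cells plated at 2.5×10^5 cells/ml, adhered 24 h, then given LPS 5 µg/ml for 72 h with compound at 10 µM (DMSO vehicle). Supernatant nitrite measured by Griess reaction, 10 min at room temperature, absorbance at 550 nm against sodium nitrite standard (detection limit 1 µM). NGMMA 500 µM served as control. Mean ± SEM, three experiments in triplicate.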

Assay [4] concerns the target T3, Nitric oxide synthase, inducible (Mus musculus). As to the kind of experiment: Inhibition of iNOS in LPS-stimulated mouse J774 cells assessed as inhibition of nitric oxide generation at 10 uM. Format: cell-based. In short, it runs like this: as §2
Assay [5] has as its target T2, Prostaglandin G/H synthase 2 (Homo sapiens). The following applies: Blood, at 10 µM.
Assay [6] deals with T4, Prostaglandin G/H synthase 2 (Homo sapiens, UniProt P35354).
T4 sequence (P35354 whole entry): T2 sequence (whole entry)
As to the kind of experiment: Inhibition of COX2 in LPS-stimulated human whole blood assessed as inhibition of PGE2 production by […]. Format: tissue-based. In short, it runs like this:
as §1

Each structure is given as a SMILES string.

`CC(Sc1nc2c([nH]c3ccccc32)c(=O)n1N)C(=O)O` (stereo unspecified): the Activity stood at 180% in assay [1], 28% in assay [2] and 35% in assay [3].
`Nn1c(SC2CCCCC2)nc2sc(-c3ccccc3)cc2c1=O`: the inhibition (as a rule, the share of the control response that was lost under treatment) in assay [4] was found to be 70%; in assay [5], 90%.
Take `CC(Sc1nc2sc(-c3ccccc3)cc2c(=O)n1N)C(=O)O` (stereo unspecified): the Activity in assay [1] was found to be 250%; in assay [2], 90%; in assay [3], 52%.
Consider `CC(Sc1nc2ccccc2c(=O)n1N)C(=O)O` (stereo unspecified), for which the values for the inhibition in assay [4] and in assay [5] were 50% and 88%, respectively. The half-maximal inhibitory concentration (IC50) – broadly, the midpoint of a concentration-inhibition curve – in assay [6] was determined as 5.8 µM.
In the same order, the values of `Nn1c(SC(C(=O)O)c2ccccc2)nc2ccc(Br)cc2c1=O` (stereo unspecified) are 38%, 70% and 7 µM.
With `CC(Sc1nc2c(sc3ccccc32)c(=O)n1N)C(=O)O` (stereo unspecified), the figures for the Activity in assay [1], in assay [2] and in assay [3] were 52%, 6% and 10%, respectively.
With `CS(=O)(=O)Nn1c(Sc2ccc([N+](=O)[O-])cc2[N+](=O)[O-])nc2sc(-c3ccccc3)cc2c1=O`, the inhibition in assay [4] and in assay [5] was 100% each time. In assay [6], the half-maximal inhibitory concentration (IC50) amounted to 3.4 µM.
`Nn1c(Sc2ccc([N+](=O)[O-])cc2[N+](=O)[O-])nc2sc(-c3ccccc3)cc2c1=O`: the inhibition in assay [4] was determined as 60%; in assay [5], 75%.
On to `COc1ccc2c(c1)c(CC(=O)O)c(C)n2C(=O)c1ccc(Cl)cc1`, for which, in assay [4], the inhibition came to 90%.
On the same count and under the same terms, as for `Cc1ccc(-c2cc(C(F)(F)F)nn2-c2ccc(S(N)(=O)=O)cc2)cc1`, the figure is 96%.
On to `Nn1c(SC(C(=O)O)c2ccccc2)nc2ccccc2c1=O` (stereo unspecified), for which the Activity in assay [1] worked out at 30%; in assay [2], 21%; in assay [3], 5%.
As to `Nn1c(SC(C(=O)O)c2ccccc2)nc2ccsc2c1=O` (stereo unspecified), the inhibition in assay [4] amounted to 55%.
With `Cc1sc2nc(SC(C(=O)O)c3ccccc3)n(N)c(=O)c2c1C` (stereo unspecified), the figures for the Activity in assay [1], in assay [2] and in assay [3] were 346%, 205% and 11%, respectively.

Source of the values: ChEMBL document CHEMBL1152748, “Inhibition of iNOS and COX-2 in human whole blood ex vivo and monocyte-macrophage J774 cells by a new group of aminothiopyrimidone derivatives” (Bioorg Med Chem, 2009).
